Screening data from PubChem.
This is a sample that favours compounds with a hit; in the whole collection about 1.5% have one here.
Rad51 HR inh: Rad51 (human) homologous recombination inhibition | Q06609 | hRad51 DNA strand exchange, fluorescence dequenching | inhibition, % at 10 µM | 0.085% of 200,000 active | AID 1385;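 active means inhibition above 40% at the single screening dose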;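 further: 0% = DMSO control wells and 100% = blanks with heterologous ssDNA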
Target sequence (Q06609 whole entry, looked up): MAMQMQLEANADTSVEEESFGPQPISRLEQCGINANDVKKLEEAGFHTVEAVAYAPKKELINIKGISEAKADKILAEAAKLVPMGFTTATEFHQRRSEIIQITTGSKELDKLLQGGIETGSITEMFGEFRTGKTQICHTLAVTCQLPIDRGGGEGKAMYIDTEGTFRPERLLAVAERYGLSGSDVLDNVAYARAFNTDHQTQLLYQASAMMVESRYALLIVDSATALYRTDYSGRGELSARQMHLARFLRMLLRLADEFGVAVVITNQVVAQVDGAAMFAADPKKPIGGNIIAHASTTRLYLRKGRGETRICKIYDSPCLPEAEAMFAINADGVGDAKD
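material = hRad51 filaments on single-stranded DNA | timing = filaments 15 min 37 °C, then compound 30 min | signal = FRET fluorescence dequenching, excitation 485 nm, emission 520 nm | benchmarks = control wells and blank wells on each plate | evaluation = percent inhibition relative to plate controls and blanks | compound = 10 µM final, single point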
MT stabilizer: microtubule stabilization, imaging screen; HeLa tubulin immunostaining HCS, 24 h; share of cells brighter than vehicle mean+2SD; % tubulin-high responders, % at 10 µM; 0.83% of 200,000 active; AID 2205;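 active means plate Z-score above 3 for both tubulin-high and condensed-nucleus cell shares, with cell loss under 80%, at 10 µM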;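 further: anti alpha tubulin signal scored within the nucleus-defined area of each cell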
b-catenin transl: alters nuclear translocation of beta-catenin in HeLa cells; immunofluorescence imaging; nuclear translocation activity, % at 5 µM; 0.3% of 190,000 active;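 active means nuclear translocation activity above 50% at 5 µM, with a well cell count of 50 or more; inconclusive means wells under 50 cells across six images, flagged as toxic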;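 further: per-cell ratio of nuclear to cytoplasmic median beta-catenin stain intensity; plate controls were DMSO negative control for no effect and GSK-3 inhibitor IX positive control for full effect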
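Assay system: human HeLa cells, native beta-catenin; doses: 5 µM primary, 0.02–20 µM confirmation; incubation: compound treatment 24 h, 37°C, 5% CO2; technique: fluorescence imaging of beta-catenin antibody stain plus DAPI; measure: % activation, nuclear-to-cytoplasmic median beta-catenin signal ratio per cell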
Dynein transport: dynein cargo transport inhibition; 0.47% of 220,000 active; 3617.4 mouse cells, GR-EGFP nuclear translocation imaging; test concentration mostly 20 µM; stimulated with dexamethasone, 1 µM; stronger effect = lower value; z-score, hits read low;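 active means plate z-score of nuclear minus cytoplasmic receptor signal below a set negative limit, without overly bright fluorescence or cell loss, cut at about -3.5 in these data, passing the limit was not always enough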;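 further: z-score of nuclear minus cytoplasmic ring GR-EGFP intensity difference per well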
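Buffer or medium: tetracycline-free induction medium containing charcoal-stripped FBS / Reagent: dexamethasone agonist, 1.0 µM final, for 30 min / Technique: automated 10x imaging of fixed Hoechst-stained cells / Times: induction 48 h, compound 1 h, agonist 30 min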
TbHK1 inh: blocks Trypanosoma brucei hexokinase 1 activity; recombinant TbHK1, G6PDH-coupled NADH A340; inhibition, % at 10 µM; 0.11% of 220,000 active; AID 1430;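 active means inhibition of 50% or more in the single-dose primary screen; inactive means inhibition below 50%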
Dynein inh conf: dynein cargo transport inhibition, confirmation | shares compounds with Dynein transport | 3617.4 GR-EGFP nuclear translocation imaging, dexamethasone-induced | calls only at 20 µM | 69% of 1,000 active | AID 463116;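 active means inhibition of receptor movement into the nucleus at or above a set limit in both runs, with normal cell brightness and cell count; inconclusive means limit reached in only one run, brightness and count normal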;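 further: dexamethasone at 1 µM final in well for 30 min; nuclear minus cytoplasmic GR-EGFP mean intensity difference in channel 2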
* = called active by the depositor; i = inactive; u = inconclusive; x = no result shown; + = active, no number.

SMILES | Rad51 HR inh | MT stabilizer | b-catenin transl | Dynein transport | TbHK1 inh | Dynein inh conf
Clc1ccc(-c2csc3ncnc(Cl)c23)cc1 | -4 | 3 | 0 | -4* | 3 | +
CCn1c(=O)cc(C(=O)OC)sc1=Nc1ccc(F)c(F)c1 | 1 | 9 | x | -3.9* | -11 | +
CCN1C/C(=C/c2ccc(OC)c(O)c2)C(=O)/C(=C/c2ccc(OC)c(O)c2)C1 | -1 | 55 | 47 | -6.3* | -9 | u
Cc1cc(-c2nnc(-c3ccccc3)c(-c3ccccc3)n2)c(C)o1 | -6 | 4 | -8 | -3.7* | -21 | i
c1ccc(COC(CN2CCCCCC2)CN2CCCCCC2)cc1 | x | x | -1 | -0.37 | 3 | x
COC1=C(C)C(O)=C(C(=O)/C=C/c2ccccc2)C(=O)C1(C)C | -8 | x | 3 | -5.2* | -31 | +
COc1ccc(CN(Cc2ccc(C(=O)O)cc2)C(=S)Nc2ccccc2F)cc1OC | 27 | 5 | -2 | -0.29 | -4 | x
O=C(CSc1ccc(F)cc1)N1CCN(S(=O)(=O)c2ccccc2)CC1 | 11 | 6 | -2 | -0.22 | 0 | x
O=C1N=C2N(CCN3CCCCC3)c3ccccc3N2/C1=C\c1ccc([N+](=O)[O-])o1 | 3 | 40 | 0 | -4* | -10 | +
CS(=O)(=O)N(CC(=O)Nc1ccccc1C(=O)NCc1ccco1)c1ccc2c(c1)OCCO2 | -8 | 12 | -4 | 0.49 | 2 | x
CCOC(=O)C(=Cc1ccc(-n2cncn2)cc1)C(=O)OCC | 10 | 6 | 3 | -6.8* | -2 | +
CC(=O)N1c2ccccc2C(CBr)=CC1(C)C | 8 | x | -4 | -5.2* | -7 | i
COc1ccc(C(=O)C(CN2CCOCC2)c2ccccc2)cc1F (stereo unspecified) | -1 | 4 | 2 | -4* | -1 | +
Oc1c(C(Nc2cccc(C(F)(F)F)c2)c2ccncc2)ccc2cccnc12 (stereo unspecified) | 1 | 7 | -4 | 0.09 | -7 | x
Cc1cc(C)c2c(=O)n(CC(=O)NC3CCCC3)sc2n1 | x | x | 1 | -4.2* | -6 | +
CC(Sc1nnc(-c2ccccc2Br)n1-c1cccc(C(F)(F)F)c1)C(N)=O (stereo unspecified) | 2 | 4 | -1 | 0.88 | -4 | x
CCSc1nc2ccccc2n1C(=O)/C=C\c1ccc(OC)c(OC)c1 | -14 | 3 | 4 | -4.3* | -9 | +
COc1cc2oc3cc(C)oc(=O)c3c2cc1OC | 25 | x | -1 | -0.18 | -41 | x
Cc1ccc2c(C(=O)CN3CCC4(CC3)OCCO4)c(C)[nH]c2c1 | 6 | 2 | 0 | -0.43 | -1 | x
O=[N+]([O-])c1ccc(C2=NN(c3ccccc3)C(c3ccco3)C2)cc1 (stereo unspecified) | x | x | 0 | -8.2 | -5 | i
CCOC(=O)/C(=N\Nc1ccccc1)S(=O)(=O)c1ccccc1 | -4 | 1 | x | -0.65 | -40 | x
CCOC(=O)c1[nH]c2ccc(OC)cc2c1NC(=O)OC | -3 | 3 | -3 | -0.38 | -15 | x
Cc1ccc(-n2ncc(Br)c(Br)c2=O)cc1 | 6 | 2 | 0 | -5.9* | 3 | +
COCCN1C(=O)C(O)=C(C(C)=O)C1c1ccc(F)cc1 (stereo unspecified) | 4 | 7 | -2 | 0.33 | 0 | x
Cc1ccc(S(=O)(=O)/N=c2\ccc(Cl)cn2C(F)F)cc1 | 3 | 2 | -2 | -3.8* | -12 | i
SMILES | Rad51 HR inh | MT stabilizer | b-catenin transl | Dynein transport | TbHK1 inh | Dynein inh conf
Cc1cccc(CSc2nnc(-c3cnccn3)n2C)c1 | 22 | x | -1 | 1 | -7 | x
COc1ccc(/C=N/N2C(=O)CSC2=S)cc1 | 4 | 2 | -2 | -0.7 | -31 | x
Cc1cccc(N2CCN(C(=O)c3ccc4nc[nH]c4c3)CC2)c1C | 3 | 2 | 0 | -0.21 | 7 | x
NC(=O)N/N=C/c1c(Sc2nnnn2-c2ccccc2)nc2ccccn2c1=O | 7 | x | -1 | -5.3* | -42 | i
Cc1ccc(N2C(=N)/C(=C3/Nc4ccccc4S3)C(c3ccccc3)C2=O)cc1 (stereo unspecified) | -29 | 8 | 12 | -3.6* | -9 | +
Cc1nn(Cc2ccccc2)c(C)c1N | x | 2 | 1 | 0.84 | -3 | x
CCCCCn1nc(-c2ccccc2)c2nc3ccccc3nc21 | -120 | 3 | -2 | -0.29 | 9 | x
O=[N+]([O-])/C=C/c1cn(Cc2ccc(Cl)cc2)c2ccccc12 | 6 | 2 | -1 | -3.7* | 32 | i
Cc1cc(C)n(-c2nc3c(c(=O)[nH]c(=O)n3C)n2Cc2ccccc2)n1 | 2 | 1 | -6 | 0.15 | 0 | x
Cc1cccc(NC(=S)N2CCN(c3cc(C)ccc3C)CC2)c1 | 1 | 4 | 2 | -0.12 | 33 | x
CCOc1cc(CNCCCN2CCOCC2)cc(Br)c1OCc1ccccc1Cl | -15 | 7 | 3 | -5.1* | -1 | i
O=C(c1ccncc1)N(c1ccc2oc3c(c2c1)CCCC3)S(=O)(=O)c1cccc([N+](=O)[O-])c1 | 1 | 3 | 0 | -0.53 | -4 | x
CCN(CC)C(=O)c1cc([N+](=O)[O-])cc2c1-c1ccc([N+](=O)[O-])cc1C2=C(C#N)C#N | -2 | x | 11 | -4.9* | -19 | u
N#Cc1c(C(F)(F)F)cc(-c2ccccc2)nc1SCc1nc(N)nc(N2CCOCC2)n1 | -43 | i | 1 | -3.8 | -9 | +
O=C(OCn1ncc(Cl)c(Cl)c1=O)c1ccc(C(F)(F)F)cc1 | -4 | 1 | x | -3 | 7 | x
O=C(OCCN1C(=O)c2cccc3c(N4CCOCC4)ccc(c23)C1=O)c1ccc(Cl)cc1Cl | i | 16* | 80* | -11 | -4 | +
CCOC(=O)N1CCC(NC(=O)c2cc(S(=O)(=O)N3CCCC3)cn2C)CC1 | -3 | 5 | -2 | 1.2 | 4 | x
Cc1ccc(OCC(=O)c2ccc(Cl)s2)c([N+](=O)[O-])n1 | -5 | 10 | 2 | -3.9* | 0 | +
Cc1cc(C)n(CC(=O)c2ccc(Cl)cc2)n1 | -10 | 3 | -1 | 0.24 | 9 | x
COc1ccc(CC(NC(C)=O)C(=O)N2CCN(C(=O)Nc3ccc(Cl)cc3)CC2)cc1OC (stereo unspecified) | -2 | 6 | x | -0.37 | -18 | x
Cc1ccc(/C=N/NC(=O)CSc2nc3ccccc3c(=O)n2-c2ccccc2C)s1 | x | 4 | -2 | 0.41 | -9 | x
C=C(C)CNC(=S)Nc1cccc(S(=O)(=O)NC2=NCCC2)c1 | 3 | 2 | -2 | -0.0041 | -5 | x
Cc1nc([N+](=O)[O-])c(Br)n1CC(=O)c1ccc(Cl)cc1 | 3 | 1 | x | -6.5* | -16 | +
O=C(CCl)N(c1ccc(Cl)cc1)c1c[nH]c2ccccc12 | -8 | 23 | 0 | -5.3* | -1 | +
COC(=O)c1cc(C(=O)N2CCOCC2)cc([N+](=O)[O-])c1 | 3 | 2 | 0 | 0.0016 | -2 | x
